Experimental data taken from the M2OR odorant receptor database.

Columns and labels:
Settings in all cases: stereoisomer not certain
[1] = test system: T1, O1440
T1 sequence (whole entry): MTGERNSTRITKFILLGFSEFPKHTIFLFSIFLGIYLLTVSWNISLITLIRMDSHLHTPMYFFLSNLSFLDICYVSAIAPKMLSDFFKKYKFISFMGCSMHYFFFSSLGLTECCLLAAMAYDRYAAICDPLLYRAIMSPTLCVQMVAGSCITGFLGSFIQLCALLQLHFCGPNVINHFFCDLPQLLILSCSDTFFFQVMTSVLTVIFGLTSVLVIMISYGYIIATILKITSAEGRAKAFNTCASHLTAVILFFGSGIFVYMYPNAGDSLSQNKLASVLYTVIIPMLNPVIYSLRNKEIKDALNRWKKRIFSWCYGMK
In short: (§1)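 Values were gathered from published papers (main text and supplementary material), with extra details requested from the original authors when needed, and checked for typos and inconsistencies. Each receptor–molecule pair is called responsive (active) if the original authors judged the measured signal statistically different from baseline, and non-responsive (inactive) otherwise. Assay methods varied by source, often transient mammalian cell-line luciferase assays. Recorded details include cell line, G-protein, co-transfected protein and tags.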

[2] = test system: T2, O1440; remark: listed apart in the source
T2 sequence (whole entry): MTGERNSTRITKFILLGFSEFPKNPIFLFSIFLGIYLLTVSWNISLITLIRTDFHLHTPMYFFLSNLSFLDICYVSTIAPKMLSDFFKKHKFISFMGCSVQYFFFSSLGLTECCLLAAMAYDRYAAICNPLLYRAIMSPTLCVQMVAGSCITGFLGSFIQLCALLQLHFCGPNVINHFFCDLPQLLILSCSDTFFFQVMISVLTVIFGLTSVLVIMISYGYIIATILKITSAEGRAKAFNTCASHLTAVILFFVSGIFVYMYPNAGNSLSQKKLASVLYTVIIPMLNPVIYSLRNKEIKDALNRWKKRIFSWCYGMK
In short: as §1

[3] = test system: O13C2 H6Q
Chain of O13C2 H6Q (as listed by the source): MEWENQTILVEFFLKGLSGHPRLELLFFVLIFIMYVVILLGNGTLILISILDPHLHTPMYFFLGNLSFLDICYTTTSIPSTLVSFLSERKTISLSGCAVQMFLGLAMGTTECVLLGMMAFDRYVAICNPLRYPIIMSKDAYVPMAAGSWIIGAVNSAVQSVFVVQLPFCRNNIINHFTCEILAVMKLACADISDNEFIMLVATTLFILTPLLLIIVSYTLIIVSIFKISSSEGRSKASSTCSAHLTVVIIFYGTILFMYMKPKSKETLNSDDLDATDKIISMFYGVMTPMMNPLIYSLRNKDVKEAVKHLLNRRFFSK
In short: as §1

[4] = test system: O13C8 A19D
Chain of O13C8 A19D (as listed by the source, stated change not applied): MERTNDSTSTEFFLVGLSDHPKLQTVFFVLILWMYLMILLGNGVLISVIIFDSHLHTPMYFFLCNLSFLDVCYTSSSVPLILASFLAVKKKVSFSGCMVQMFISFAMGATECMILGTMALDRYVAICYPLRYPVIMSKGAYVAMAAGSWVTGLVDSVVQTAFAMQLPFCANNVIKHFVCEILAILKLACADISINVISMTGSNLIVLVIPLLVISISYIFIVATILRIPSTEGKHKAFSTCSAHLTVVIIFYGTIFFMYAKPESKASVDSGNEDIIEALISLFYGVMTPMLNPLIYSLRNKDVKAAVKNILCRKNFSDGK
In short: as §1

[5] = test system: O13C9 H17L V19G L23H
In short: as §1

[6] = test system: O13C9 Q6H
Chain of O13C9 Q6H (as listed by the source): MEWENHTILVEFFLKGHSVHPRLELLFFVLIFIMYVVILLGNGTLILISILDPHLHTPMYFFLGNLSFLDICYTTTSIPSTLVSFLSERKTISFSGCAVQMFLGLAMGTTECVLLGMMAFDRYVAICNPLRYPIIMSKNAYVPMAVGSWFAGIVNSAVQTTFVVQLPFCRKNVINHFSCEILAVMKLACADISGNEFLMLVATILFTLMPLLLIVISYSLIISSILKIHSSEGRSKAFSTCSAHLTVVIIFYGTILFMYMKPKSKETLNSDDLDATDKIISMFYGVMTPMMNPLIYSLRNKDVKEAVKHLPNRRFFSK
In short: as §1

[7] = test system: O13F1 F18S T254M
In short: as §1

[8] = test system: O13F1 F18S
Chain of O13F1 F18S (as listed by the source, stated change not applied): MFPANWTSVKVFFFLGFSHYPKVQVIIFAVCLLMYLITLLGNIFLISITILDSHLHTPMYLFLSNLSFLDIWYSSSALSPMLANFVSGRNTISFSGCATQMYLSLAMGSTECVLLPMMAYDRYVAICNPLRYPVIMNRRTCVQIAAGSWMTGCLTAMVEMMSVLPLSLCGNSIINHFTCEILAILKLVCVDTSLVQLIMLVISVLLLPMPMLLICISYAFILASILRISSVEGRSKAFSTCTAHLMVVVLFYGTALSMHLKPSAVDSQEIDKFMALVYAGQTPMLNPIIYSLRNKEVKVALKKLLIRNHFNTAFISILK
In short: as §1

[9] = test system: O13G1 K46I M146L
In short: as §1

[10] = test system: O13G1
Chain of O13G1 (as listed by the source): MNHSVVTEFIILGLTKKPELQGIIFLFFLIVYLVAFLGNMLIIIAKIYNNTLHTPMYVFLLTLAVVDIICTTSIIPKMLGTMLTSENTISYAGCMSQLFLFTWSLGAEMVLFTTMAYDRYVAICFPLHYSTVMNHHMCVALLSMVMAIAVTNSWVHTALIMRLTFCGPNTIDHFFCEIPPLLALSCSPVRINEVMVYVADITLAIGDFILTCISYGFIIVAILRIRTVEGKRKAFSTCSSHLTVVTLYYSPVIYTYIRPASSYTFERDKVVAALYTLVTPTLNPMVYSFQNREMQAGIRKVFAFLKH
In short: as §1

[11] = test system: O13H1 Y266S
Chain of O13H1 Y266S (as listed by the source, stated change not applied): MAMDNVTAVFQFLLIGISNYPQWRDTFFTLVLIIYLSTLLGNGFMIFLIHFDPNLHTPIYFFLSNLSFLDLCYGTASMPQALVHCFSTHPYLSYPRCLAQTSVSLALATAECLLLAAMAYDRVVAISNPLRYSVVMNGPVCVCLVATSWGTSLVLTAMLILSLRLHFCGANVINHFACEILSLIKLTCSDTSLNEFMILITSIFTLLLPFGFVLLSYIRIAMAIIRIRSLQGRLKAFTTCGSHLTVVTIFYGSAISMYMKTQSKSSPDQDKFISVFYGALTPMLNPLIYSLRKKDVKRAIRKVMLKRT
In short: as §1

[12] = test system: O13J1
Chain of O13J1 (as listed by the source): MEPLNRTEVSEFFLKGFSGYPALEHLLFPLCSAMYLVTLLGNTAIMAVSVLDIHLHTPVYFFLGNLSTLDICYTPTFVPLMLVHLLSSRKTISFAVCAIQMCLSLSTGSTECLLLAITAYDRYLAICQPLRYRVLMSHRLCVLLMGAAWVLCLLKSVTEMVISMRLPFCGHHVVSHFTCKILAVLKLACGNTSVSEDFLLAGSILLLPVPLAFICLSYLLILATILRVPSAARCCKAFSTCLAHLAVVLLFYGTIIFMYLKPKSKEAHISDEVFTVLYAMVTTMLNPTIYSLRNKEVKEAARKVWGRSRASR
In short: as §1

[13] = test system: O14A2 I133V
Chain of O14A2 I133V (as listed by the source, stated change not applied): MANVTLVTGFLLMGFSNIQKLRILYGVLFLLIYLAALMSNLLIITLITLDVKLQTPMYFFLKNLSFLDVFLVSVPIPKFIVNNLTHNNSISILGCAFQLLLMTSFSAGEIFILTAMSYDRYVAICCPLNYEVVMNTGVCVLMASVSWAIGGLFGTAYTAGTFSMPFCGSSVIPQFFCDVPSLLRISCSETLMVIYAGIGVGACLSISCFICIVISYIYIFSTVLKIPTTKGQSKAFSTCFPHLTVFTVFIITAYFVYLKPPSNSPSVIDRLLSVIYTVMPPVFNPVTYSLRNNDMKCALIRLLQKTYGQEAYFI
In short: as §1

[14] = test system: O14CZ
Chain of O14CZ (as listed by the source): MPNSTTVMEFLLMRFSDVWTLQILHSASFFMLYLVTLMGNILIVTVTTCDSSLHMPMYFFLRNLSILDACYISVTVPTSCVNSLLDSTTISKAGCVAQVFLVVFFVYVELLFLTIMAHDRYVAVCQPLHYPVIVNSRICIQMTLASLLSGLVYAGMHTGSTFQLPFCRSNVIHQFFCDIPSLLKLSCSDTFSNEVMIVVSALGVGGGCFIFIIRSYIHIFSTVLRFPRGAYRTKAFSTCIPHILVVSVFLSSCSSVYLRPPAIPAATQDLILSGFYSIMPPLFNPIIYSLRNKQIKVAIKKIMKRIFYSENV
In short: as §1

[15] = test system: O14I1 V36A D50N Y216C
In short: as §1

[16] = test system: O14J1 N3Y
Chain of O14J1 N3Y (as listed by the source): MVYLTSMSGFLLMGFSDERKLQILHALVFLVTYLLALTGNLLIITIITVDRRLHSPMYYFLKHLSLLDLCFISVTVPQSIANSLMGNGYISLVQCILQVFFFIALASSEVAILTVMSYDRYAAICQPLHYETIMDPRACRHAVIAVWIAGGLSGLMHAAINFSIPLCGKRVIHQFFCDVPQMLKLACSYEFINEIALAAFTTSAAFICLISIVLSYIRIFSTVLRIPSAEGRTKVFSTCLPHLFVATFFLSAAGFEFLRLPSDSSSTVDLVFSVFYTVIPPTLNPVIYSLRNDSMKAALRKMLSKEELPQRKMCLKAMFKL
In short: as §1

[17] = test system: O14K1 D119Y
Chain of O14K1 D119Y (as listed by the source, stated change not applied): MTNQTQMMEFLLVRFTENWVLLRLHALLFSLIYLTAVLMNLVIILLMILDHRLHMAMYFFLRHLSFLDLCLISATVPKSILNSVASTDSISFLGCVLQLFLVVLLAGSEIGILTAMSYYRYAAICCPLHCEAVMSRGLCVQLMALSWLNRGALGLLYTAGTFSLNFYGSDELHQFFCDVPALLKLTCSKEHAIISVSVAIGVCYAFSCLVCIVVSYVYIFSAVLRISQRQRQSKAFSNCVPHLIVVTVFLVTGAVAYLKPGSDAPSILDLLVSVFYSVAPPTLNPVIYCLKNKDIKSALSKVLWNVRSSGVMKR
In short: as §1

[18] = test system: O2A25
Chain of O2A25 (as listed by the source): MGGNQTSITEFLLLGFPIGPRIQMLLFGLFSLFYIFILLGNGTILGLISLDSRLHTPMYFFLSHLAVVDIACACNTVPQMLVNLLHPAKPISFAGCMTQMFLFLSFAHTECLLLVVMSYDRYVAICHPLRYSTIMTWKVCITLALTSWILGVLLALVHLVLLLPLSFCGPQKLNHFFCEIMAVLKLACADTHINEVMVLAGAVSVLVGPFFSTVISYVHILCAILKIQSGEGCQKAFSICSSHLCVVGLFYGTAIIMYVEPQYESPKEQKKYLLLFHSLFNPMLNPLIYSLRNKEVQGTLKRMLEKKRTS
In short: as §1

[19] = test system: O2AE1
Chain of O2AE1 (as listed by the source): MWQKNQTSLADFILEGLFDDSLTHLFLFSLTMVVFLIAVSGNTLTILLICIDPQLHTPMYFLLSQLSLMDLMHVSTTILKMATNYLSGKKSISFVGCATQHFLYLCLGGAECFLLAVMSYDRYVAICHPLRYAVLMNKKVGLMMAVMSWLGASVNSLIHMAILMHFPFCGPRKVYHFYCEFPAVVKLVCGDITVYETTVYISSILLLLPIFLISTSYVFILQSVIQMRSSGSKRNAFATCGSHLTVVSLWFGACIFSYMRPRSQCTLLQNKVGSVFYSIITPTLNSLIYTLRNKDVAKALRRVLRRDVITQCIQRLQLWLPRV
In short: as §1

[20] = test system: O2AJ1
Chain of O2AJ1 (as listed by the source): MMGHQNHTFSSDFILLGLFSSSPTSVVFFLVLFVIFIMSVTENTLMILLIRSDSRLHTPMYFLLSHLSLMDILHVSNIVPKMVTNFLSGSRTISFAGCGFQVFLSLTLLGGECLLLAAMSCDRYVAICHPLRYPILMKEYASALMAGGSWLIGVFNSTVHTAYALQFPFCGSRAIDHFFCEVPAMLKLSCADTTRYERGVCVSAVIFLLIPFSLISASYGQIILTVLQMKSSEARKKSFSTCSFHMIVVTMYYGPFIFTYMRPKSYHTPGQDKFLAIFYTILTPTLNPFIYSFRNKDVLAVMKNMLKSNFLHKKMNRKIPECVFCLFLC
In short: as §1

Measured: odorant receptor agonist call

CC(=O)c1cc2c(cc1C)C(C)(C)C(C)CC2(C)C (centres undefined)
active: [1] | [2]

Cc1c([N+](=O)[O-])c(C)c([N+](=O)[O-])c(C(C)(C)C)c1[N+](=O)[O-]
inactive: [1]
active: [2]

CC(=O)c1cc(C(C)(C)C)cc2c1CCC2(C)C
inactive: [1] | [2]

C=CCOC(=O)Cc1ccccc1
not listed: [1] | [2]
inactive: all other assays above
